According to ChEMBL document CHEMBL1135624, “Parallel synthesis of potent, pyrazole-based inhibitors of Helicobacter pylori dihydroorotate dehydrogenase” (J Med Chem, 2002):
≈ marks a conversion by molar mass, not a printed value.

Experiments:
Helicobacter pylori [1] = experiment: Minimum Inhibitory concentration against Helicobacter pylori; type: functional
Method in brief: (§1)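 Whole-cell antimicrobial MIC against a reference American Type Culture Collection *H. pylori* strain, reported in μg/mL.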

[2] = target: Dihydroorotate dehydrogenase (quinone), mitochondrial (Homo sapiens, UniProt Q02127); experiment: Inhibition of human dihydroorotate dehydrogenase (DHODase)
Sequence of Dihydroorotate dehydrogenase (quinone), mitochondrial (Q02127 whole entry): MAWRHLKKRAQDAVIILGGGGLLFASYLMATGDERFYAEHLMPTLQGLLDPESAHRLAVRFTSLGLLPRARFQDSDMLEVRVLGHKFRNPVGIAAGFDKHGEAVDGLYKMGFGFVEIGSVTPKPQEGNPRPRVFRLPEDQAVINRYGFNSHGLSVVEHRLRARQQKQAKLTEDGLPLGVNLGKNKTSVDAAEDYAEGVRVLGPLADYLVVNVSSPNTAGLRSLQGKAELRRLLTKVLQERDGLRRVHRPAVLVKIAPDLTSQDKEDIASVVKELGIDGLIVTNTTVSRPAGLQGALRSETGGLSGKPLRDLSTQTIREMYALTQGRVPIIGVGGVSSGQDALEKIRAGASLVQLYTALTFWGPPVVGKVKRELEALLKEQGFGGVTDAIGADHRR

Helicobacter pylori [3] = experiment: Minimum inhibitory concentration measured against compound 13 resistant Helicobacter pylori isolate; type: functional
Method in brief: (§2)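 Spontaneously resistant H. pylori mutants were isolated by plating cells on the selecting pyrazole, with the same method for each of the two selecting agents. Each resistant isolate was then tested for MIC against the pyrazole not used to select it, as a cross-resistance check.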

[4] = Minimum inhibitory concentration measured against wild type.; type: functional; conditions: Helicobacter pylori; method in brief: as §1
Helicobacter pylori [5] = experiment: Minimum inhibitory concentration measured against compound 1 resistant Helicobacter pylori isolate; type: functional; method in brief: as §2

SMILES	MIC (Helicobacter pylori [1]) [µg/mL]	Ki [2] [µM]	MIC (Helicobacter pylori [3]) [µg/mL]	MIC [4] [µg/mL]	MIC (Helicobacter pylori [5]) [µg/mL]
CC(C)CNC(=O)c1cc(C(=O)NCc2ccccc2)nn1-c1ccc(Cl)cc1	> 64	> 50			
COc1ccc(-n2nc(C(=O)Nc3ccc(C(=O)N4CCCC4)cc3)cc2C(=O)NCc2ccccc2)cc1	> 32				
O=C(NCc1cccnc1)c1cc(C(=O)Nc2ccc(N3CCCCC3)cc2)n(-c2ccc(Cl)cc2)n1	2 (≈ 3.88 µM)	> 50			
COc1ccc(-n2nc(C(=O)NCC(C)C)cc2C(=O)Nc2ccc(C(=O)N3CCCC3)cc2)cc1	64 (≈ 131 µM)	> 50			
COc1ccc(-n2nc(C(=O)NCc3cccnc3)cc2C(=O)Nc2ccccc2)cc1	0.5 (≈ 1.17 µM)	> 50	24 (≈ 56.1 µM)	0.5 (≈ 1.17 µM)	32 (≈ 74.9 µM)
O=C(NCc1ccccc1)c1cc(C(=O)Nc2ccccc2)n(-c2ccc(Cl)cc2)n1	0.125 (≈ 0.29 µM)	50			
Cc1ccc(CNC(=O)c2cc(C(=O)Nc3ccccc3)n(-c3ccc(Cl)cc3)n2)cc1	32 (≈ 71.9 µM)	> 50			
COc1ccc(-n2nc(C(=O)NC(c3ccccc3)c3ccccc3)cc2C(=O)NCc2ccccc2)cc1	> 32	> 50			
O=C(NCc1cccnc1)c1cc(C(=O)Nc2ccccc2)n(-c2ccc(Cl)cc2)n1	0.25 (≈ 0.579 µM)	> 50			
NC(=O)c1ccc(NC(=O)c2cc(C(=O)NCc3ccccc3)nn2-c2ccc(Cl)cc2)cc1	8 (≈ 16.9 µM)	> 50			
COc1ccc(-n2nc(C(=O)NCc3ccccc3)cc2C(=O)Nc2ccc(C(=O)N3CCCC3)cc2)cc1	3 (≈ 5.73 µM)	> 50	> 64	3 (≈ 5.73 µM)	> 64
COc1ccc(-n2nc(C(=O)NCC3CCCO3)cc2C(=O)Nc2ccc(C(=O)N3CCCC3)cc2)cc1 (centres undefined)	> 32	> 50			
